Measurements from publication PMC4596243 (Cancer chemotherapy and pharmacology, 2013).
Values joined by “and” are separate entries in the source; they are usually repeats but may differ in a detail not shown here. Identical values can stand only once. Like-named read-outs stand apart in the source and are kept apart here. Blank lines part the entries; values can stand above or below the compound they belong to.

Legend:
[1] = assay type: in vivo, rat; details: for AUC(0-inf): AUC0–∞
[2] = TMZ administered with TNP-470; murine glioma model; cited from earlier work
[3] = tested on: recurrent GBM; details: cited from earlier work
[4] = tested on: U87 glioma; experiment: In vivo susceptibility-contrast MRI of tumor vasculature after cediranib; design: species or system mice; details: cediranib once daily
Procedure, shortened: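 Mice bearing brain U87 tumours imaged at 9.4T on day 12 (2 control, 2 given test compound once daily until sacrifice) or day 21 (3 control, 1 treated). Multi-echo gradient-echo (TR 400 ms) and spin-echo (TR 2000 ms), 16 coronal 1-mm slices, 0.1 mm in-plane, before/after i.v. Feridex 25 mg Fe/kg. Vessel size from (ΔR2*/ΔR2)^3/2; manual tumour ROIs versus mirrored contralateral ROIs, histograms compared.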

[5] = corrected for recovery, post-cediranib, individual animal
[6] = corrected for recovery, pre-cediranib, individual animal
[7] = post- vs pre-cediranib, tumor ECF, not statistically significant

T1/2 [1, 5]: 1.5 h and 1.7 h and 3.4 h
AUC(0-inf) ([1]; male, athymic, rat, tumor ECF (brain microdialysate), po, 50 mg/kg, corrected for recovery, post-cediranib, mean ± S.D.): 3720 ± 610 ng·h/mL
AUC(0-inf) ([1]; male, athymic, rat, tumor ECF (brain microdialysate), po, 50 mg/kg, corrected for recovery, pre-cediranib, mean ± S.D.): 1820 ± 640 ng·h/mL
AUC(0-inf) ([1]; male, athymic, rat, tumor ECF (brain microdialysate), po, 50 mg/kg, raw data, post-cediranib, mean ± S.D.): 2840 ± 400 ng·h/mL
AUC(0-inf) ([1]; male, athymic, rat, tumor ECF (brain microdialysate), po, 50 mg/kg, raw data, pre-cediranib, mean ± S.D.): 1310 ± 510 ng·h/mL
Cmax ([1]; male, athymic, rat, tumor ECF (brain microdialysate), po, 50 mg/kg, Cmax, corrected for recovery, post-cediranib, mean ± S.D.): 830 ± 450 ng/mL
Cmax ([1]; male, athymic, rat, tumor ECF (brain microdialysate), po, 50 mg/kg, Cmax, corrected for recovery, pre-cediranib, mean ± S.D.): 590 ± 220 ng/mL
half-life ([1]; male, athymic, rat, tumor ECF (brain microdialysate), po, 50 mg/kg, T1/2, corrected for recovery, post-cediranib, mean ± S.D.): 2 ± 0.9 h
half-life ([1]; male, athymic, rat, tumor ECF (brain microdialysate), po, 50 mg/kg, T1/2, corrected for recovery, pre-cediranib, mean ± S.D.): 1.7 ± 0.3 h
half-life ([1]; male, athymic, rat, tumor ECF (brain microdialysate), po, 50 mg/kg, T1/2, raw data, post-cediranib, mean ± S.D.): 2 ± 0.9 h
half-life ([1]; male, athymic, rat, tumor ECF (brain microdialysate), po, 50 mg/kg, T1/2, raw data, pre-cediranib, mean ± S.D.): 1.7 ± 0.3 h
increase in ECF-TMZ AUC0-∞ after cediranib administration [1, 7]: 2.0 fold and 2 fold
increase in ECF-TMZ Cmax after cediranib administration [1, 7]: 1.4 fold
Structure (SMILES): Cn1nnc2c(C(N)=O)ncn2c1=O [TMZ, temozolomide]
AUC0–∞ [1, 5]: 3120 ng·h/mL and 4520 ng·h/mL and 3870 ng·h/mL and 3100 ng·h/mL
Cmax [1, 5]: 1610 ng/mL and 650 ng/mL and 310 ng/mL and 1290 ng/mL and 640 ng/mL and 690 ng/mL
AUC0–∞ [1, 6]: 1730 ng·h/mL and 2380 ng·h/mL and 600 ng·h/mL and 2480 ng·h/mL and 1500 ng·h/mL and 1970 ng·h/mL and 2090 ng·h/mL
Cmax [1, 6]: 460 ng/mL and 620 ng/mL and 190 ng/mL and 710 ng/mL and 690 ng/mL and 900 ng/mL and 530 ng/mL
Cmax ([1]; raw data, pre-cediranib, TMZ 50 mg/kg oral, tumor ECF, individual animal): 510 ng/mL and 540 ng/mL and 380 ng/mL and 400 ng/mL and 470 ng/mL and 100 ng/mL

Structure (SMILES): CO[C@@H]1[C@H](OC(=O)NC(=O)CCl)CC[C@]2(CO2)[C@H]1[C@@]1(C)O[C@@H]1CC=C(C)C [TNP-470]
reduction of TMZ in tumor concentrations [2]: 50%

Structure (SMILES): COc1cc2c(Oc3ccc4[nH]c(C)cc4c3F)ncnc2cc1OCCCN1CCCC1 [cediranib]
progression-free survival (PFS) ([3]; cediranib monotherapy, recurrent GBM patients): increased progression-free survival
duration of tumor vessel normalization ([3]; once daily cediranib, patients with recurrent GBM, starting as early as one day after the treatment): at least 28 days
average vessel size (ΔR2*/ΔR2)^3/2 in treated tumor ([4]; D12): lower compared to the contralateral ROI
effect on vessel size in treated tumor ([4]; D21): not apparent
